Converted amounts (≈) assume the structure as drawn.
Key:
[1] = Percentage unbound in rat plasma; format: ADME, cell-free
[2] = Bioavailability in dog at 10 mg/kg, iv; format: ADME, organism-based, Canis lupus familiaris; settings: plasma
[3] = Percentage unbound in mouse plasma; format: ADME, cell-free
[4] = system: Escherichia coli; experiment: Antimicrobial activity against Escherichia coli tolC- by broth microdilution/CLSI method; format: functional; settings: Escherichia coli; read-out: MIC
[5] = target: T1, ATP-binding cassette sub-family C member 2 (Homo sapiens, UniProt Q92887); experiment: Inhibition of ATPase activity of human MRP2 assessed as inorganic phosphate
T1 sequence (Q92887 whole entry): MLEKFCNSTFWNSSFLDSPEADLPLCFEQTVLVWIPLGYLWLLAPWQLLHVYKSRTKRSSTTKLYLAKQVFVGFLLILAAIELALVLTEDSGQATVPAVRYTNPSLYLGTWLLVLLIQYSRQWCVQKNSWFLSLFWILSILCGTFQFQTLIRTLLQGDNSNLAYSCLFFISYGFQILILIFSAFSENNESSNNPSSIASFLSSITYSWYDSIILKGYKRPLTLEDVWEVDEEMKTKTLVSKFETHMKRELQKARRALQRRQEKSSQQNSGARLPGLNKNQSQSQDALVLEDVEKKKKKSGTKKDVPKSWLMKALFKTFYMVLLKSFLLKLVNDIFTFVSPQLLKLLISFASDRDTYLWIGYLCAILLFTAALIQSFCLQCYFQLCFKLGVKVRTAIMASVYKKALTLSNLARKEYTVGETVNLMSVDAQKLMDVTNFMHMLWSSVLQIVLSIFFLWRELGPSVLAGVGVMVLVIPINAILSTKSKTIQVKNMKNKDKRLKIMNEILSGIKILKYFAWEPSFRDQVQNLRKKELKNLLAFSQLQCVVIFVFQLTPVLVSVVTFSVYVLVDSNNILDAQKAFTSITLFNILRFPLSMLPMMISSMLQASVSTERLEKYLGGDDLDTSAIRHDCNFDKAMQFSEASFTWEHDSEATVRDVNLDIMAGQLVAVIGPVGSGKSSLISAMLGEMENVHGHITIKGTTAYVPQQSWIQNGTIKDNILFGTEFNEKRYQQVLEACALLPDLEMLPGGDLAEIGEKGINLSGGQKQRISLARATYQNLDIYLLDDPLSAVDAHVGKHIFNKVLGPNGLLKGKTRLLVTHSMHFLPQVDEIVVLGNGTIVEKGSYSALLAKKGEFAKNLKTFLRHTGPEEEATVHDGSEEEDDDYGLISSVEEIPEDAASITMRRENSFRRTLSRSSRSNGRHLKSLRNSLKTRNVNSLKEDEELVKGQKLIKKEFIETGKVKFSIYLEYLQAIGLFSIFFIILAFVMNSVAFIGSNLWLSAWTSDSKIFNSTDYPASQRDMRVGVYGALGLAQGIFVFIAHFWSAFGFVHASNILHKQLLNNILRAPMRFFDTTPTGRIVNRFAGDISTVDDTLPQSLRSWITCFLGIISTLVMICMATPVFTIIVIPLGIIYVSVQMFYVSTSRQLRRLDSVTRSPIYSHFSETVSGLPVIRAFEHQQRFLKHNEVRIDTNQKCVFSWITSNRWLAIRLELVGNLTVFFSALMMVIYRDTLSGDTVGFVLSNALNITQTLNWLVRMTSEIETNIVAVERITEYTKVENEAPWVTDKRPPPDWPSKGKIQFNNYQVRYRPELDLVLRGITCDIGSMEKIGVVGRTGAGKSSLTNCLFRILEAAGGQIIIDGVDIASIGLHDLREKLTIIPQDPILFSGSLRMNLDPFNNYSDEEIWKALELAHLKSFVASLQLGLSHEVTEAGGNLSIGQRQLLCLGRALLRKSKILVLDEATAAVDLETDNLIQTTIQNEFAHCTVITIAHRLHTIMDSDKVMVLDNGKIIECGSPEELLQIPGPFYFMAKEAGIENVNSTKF

[6] = Solubility of the compound; format: physicochemical
[7] = Clearance in CD1 mouse at 10 mg/kg, iv; format: ADME, organism-based; parameters: dose 10 mg/kg, route intravenous; settings: in vivo
[8] = Bioavailability in CD1 mouse at 10 mg/kg, […]; format: ADME, organism-based; settings: in vivo
[9] = Clearance in dog at 10 mg/kg, iv; format: ADME, organism-based, Canis lupus familiaris; parameters: dose 10 mg/kg, route intravenous; settings: plasma
[10] = Ratio of MIC for methicillin, quinolone-resistant Staphylococcus aureus to fraction unbound in human plasma; format: ADME
[11] = AUC in methicillin-sensitive Staphylococcus aureus ARC516 infected in neutropenic CD1 mouse thigh model at 30 mg/kg, ip q24; format: ADME, organism-based; parameters: dose 30 mg/kg, route intraperitoneal; settings: in vivo
[12] = target: DNA gyrase subunit B (Staphylococcus aureus, UniProt P0A0K8); experiment: Inhibition of ATPase activity of Staphylococcus aureus GyrB
DNA gyrase subunit B, sequence (P0A0K8 whole entry): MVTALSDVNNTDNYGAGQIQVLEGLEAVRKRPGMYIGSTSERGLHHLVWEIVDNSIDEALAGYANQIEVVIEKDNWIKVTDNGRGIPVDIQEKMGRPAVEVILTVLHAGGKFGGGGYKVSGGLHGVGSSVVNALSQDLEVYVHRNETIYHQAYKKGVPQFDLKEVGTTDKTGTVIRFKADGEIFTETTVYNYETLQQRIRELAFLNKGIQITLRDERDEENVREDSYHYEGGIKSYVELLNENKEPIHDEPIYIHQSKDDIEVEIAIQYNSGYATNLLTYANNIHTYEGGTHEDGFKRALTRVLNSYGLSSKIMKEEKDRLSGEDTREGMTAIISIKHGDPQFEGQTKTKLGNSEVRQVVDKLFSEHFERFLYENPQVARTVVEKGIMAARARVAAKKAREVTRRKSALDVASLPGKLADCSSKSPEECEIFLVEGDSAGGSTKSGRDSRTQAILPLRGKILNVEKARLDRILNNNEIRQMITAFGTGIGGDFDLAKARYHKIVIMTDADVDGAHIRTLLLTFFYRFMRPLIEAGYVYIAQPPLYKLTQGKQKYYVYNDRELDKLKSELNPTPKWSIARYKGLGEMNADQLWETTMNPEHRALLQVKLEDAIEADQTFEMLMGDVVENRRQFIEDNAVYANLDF
How it was run: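 IC50 was determined against S. aureus GyrB in the routine screening assay. The enzyme concentration limits resolution below 10 nM.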

[13] = system: Escherichia coli; experiment: Antimicrobial activity against wild-type Escherichia coli Eco523 by broth microdilution/CLSI method; format: functional; settings: Escherichia coli, Eco523; read-out: MIC
[14] = Clearance in rat at 10 mg/kg, iv; format: ADME, organism-based; parameters: dose 10 mg/kg, route intravenous; settings: in vivo
[15] = system: Streptococcus pyogenes; experiment: Antimicrobial activity against Streptococcus pyogenes by broth microdilution/CLSI method; format: functional
[16] = Percentage unbound in human plasma; format: ADME, cell-free
[17] = Octanol-phosphate buffer distribution coefficient, log D of the compound at pH 7.4 by shake flask method; format: physicochemical
[18] = Clearance in TR-negative Wistar rat at 10 mg/kg, iv; format: ADME, organism-based; parameters: dose 10 mg/kg, route intravenous; settings: in vivo
[19] = system: Streptococcus pneumoniae; experiment: Antibacterial activity against Streptococcus pneumoniae by broth microdilution/CLSI method; format: functional; settings: Streptococcus pneumoniae; read-out: MIC
[20] = system: Staphylococcus aureus; experiment: Antimicrobial activity against methicillin, quinolone-resistant Staphylococcus aureus by broth microdilution/CLSI method; format: functional; settings: Staphylococcus aureus; read-out: MIC
[21] = system: Mus musculus; experiment: fAUC in methicillin-sensitive Staphylococcus aureus ARC516 infected in neutropenic CD1 mouse thigh model at 30 mg/kg, ip q24; format: ADME, organism-based; parameters: dose 30 mg/kg, route intraperitoneal; settings: in vivo
[22] = system: Moraxella catarrhalis; experiment: Antimicrobial activity against Moraxella catarrhalis by broth microdilution/CLSI method; format: functional; settings: Moraxella catarrhalis; read-out: MIC
[23] = Dissociation constant, pKa of the compound; format: physicochemical
[24] = system: Staphylococcus aureus; experiment: Antibacterial activity against methicillin-sensitive Staphylococcus aureus ARC516 infected in neutropenic CD1 mouse thigh model assessed as decrease in bacterial viable counts at 30 mg/kg, ip q24; format: functional; settings: route intraperitoneal
[25] = system: Staphylococcus aureus; experiment: Antimicrobial activity against methicillin-sensitive Staphylococcus aureus by broth microdilution/CLSI method; format: functional; settings: Staphylococcus aureus; read-out: MIC
[26] = system: Haemophilus influenzae; experiment: Antimicrobial activity against Haemophilus influenzae by broth microdilution/CLSI method; format: functional; settings: Haemophilus influenzae; for MIC: read-out: MIC
[27] = Clearance in Wistar rat at 10 mg/kg, iv; format: ADME, organism-based; parameters: dose 10 mg/kg, route intravenous; settings: in vivo
[28] = system: Staphylococcus aureus; experiment: Antibacterial activity against methicillin-sensitive Staphylococcus aureus ARC516 infected in ip dosed neutropenic CD1 mouse thigh model assessed as decrease in bacterial viable counts treated for q24; format: functional; settings: ARC516, Thigh muscle
[29] = Percentage unbound in dog plasma; format: ADME, cell-free, Canis lupus familiaris
[30] = target: T2, ATP-binding cassette sub-family C member 2 (Rattus norvegicus, UniProt Q63120); experiment: Inhibition of ATPase activity of rat Mrp2 assessed as inorganic phosphate
T2 sequence (Q63120 whole entry): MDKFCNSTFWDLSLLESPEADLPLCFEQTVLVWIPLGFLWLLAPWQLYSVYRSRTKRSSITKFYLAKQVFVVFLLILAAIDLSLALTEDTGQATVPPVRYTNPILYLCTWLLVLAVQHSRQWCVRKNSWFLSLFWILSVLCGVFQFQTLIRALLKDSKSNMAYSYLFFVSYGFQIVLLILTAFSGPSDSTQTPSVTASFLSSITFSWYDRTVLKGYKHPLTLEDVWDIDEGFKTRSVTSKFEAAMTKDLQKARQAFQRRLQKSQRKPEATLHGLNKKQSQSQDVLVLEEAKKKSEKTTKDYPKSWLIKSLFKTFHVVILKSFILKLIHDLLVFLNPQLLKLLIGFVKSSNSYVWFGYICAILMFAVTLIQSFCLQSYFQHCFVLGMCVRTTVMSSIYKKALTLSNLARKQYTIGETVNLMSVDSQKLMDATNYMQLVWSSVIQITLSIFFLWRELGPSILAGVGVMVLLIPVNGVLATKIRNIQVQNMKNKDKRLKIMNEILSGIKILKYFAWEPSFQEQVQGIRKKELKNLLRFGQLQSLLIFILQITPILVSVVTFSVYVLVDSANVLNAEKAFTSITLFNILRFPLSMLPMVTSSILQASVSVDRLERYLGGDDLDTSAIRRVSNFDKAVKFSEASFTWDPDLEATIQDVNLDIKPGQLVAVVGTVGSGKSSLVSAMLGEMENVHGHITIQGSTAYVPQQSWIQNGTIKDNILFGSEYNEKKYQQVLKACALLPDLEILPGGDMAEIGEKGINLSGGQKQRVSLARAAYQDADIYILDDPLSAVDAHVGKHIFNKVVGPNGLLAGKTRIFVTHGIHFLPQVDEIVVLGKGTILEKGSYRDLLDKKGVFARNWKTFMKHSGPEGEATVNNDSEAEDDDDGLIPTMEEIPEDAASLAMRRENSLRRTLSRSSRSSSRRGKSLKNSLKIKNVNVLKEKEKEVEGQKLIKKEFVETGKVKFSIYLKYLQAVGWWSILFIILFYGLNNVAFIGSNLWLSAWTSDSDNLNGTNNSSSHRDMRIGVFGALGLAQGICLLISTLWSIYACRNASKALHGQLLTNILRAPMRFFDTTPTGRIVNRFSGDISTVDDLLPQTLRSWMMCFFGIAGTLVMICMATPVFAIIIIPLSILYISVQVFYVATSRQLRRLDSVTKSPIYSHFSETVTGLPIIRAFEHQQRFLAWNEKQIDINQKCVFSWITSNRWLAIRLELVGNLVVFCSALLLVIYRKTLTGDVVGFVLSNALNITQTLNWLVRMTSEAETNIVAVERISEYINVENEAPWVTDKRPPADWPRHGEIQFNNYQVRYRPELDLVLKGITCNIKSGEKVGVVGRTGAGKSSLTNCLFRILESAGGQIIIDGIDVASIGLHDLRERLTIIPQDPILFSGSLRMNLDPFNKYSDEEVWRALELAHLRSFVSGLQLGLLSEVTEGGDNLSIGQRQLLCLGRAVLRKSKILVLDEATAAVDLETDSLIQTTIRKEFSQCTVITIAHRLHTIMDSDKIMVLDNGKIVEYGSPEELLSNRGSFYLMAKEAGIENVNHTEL

[31] = target: T1, ATP-binding cassette sub-family C member 2; experiment: Stimulation of ATPase activity of human MRP2 assessed as inorganic phosphate
[32] = target: T2, ATP-binding cassette sub-family C member 2; experiment: Stimulation of ATPase activity of rat Mrp2 assessed as inorganic phosphate
[33] = Bioavailability in Wistar rat at 10 mg/kg, […]; format: ADME, organism-based; settings: in vivo
[34] = system: Staphylococcus aureus; experiment: Antimicrobial activity against methicillin-resistant Staphylococcus aureus by broth microdilution/CLSI method; format: functional
[35] = system: Enterococcus faecalis; experiment: Antimicrobial activity against Enterococcus faecalis by broth microdilution/CLSI method; format: functional
[36] = system: Staphylococcus aureus; experiment: Antimicrobial activity against Staphylococcus aureus by broth microdilution/CLSI method; format: functional
[37] = system: Enterococcus faecium; experiment: Antimicrobial activity against Enterococcus faecium by broth microdilution/CLSI method; format: functional
[38] = system: Enterococcus faecalis; experiment: Antimicrobial activity against vancomycin-resistant Enterococcus faecalis by broth microdilution/CLSI method; format: functional
[39] = system: Haemophilus influenzae; experiment: Antimicrobial activity against amoxicillin-resistant Haemophilus influenzae by broth microdilution/CLSI method; format: functional

Question: With `COCC(COC)NC(=O)c1nc(N2CC[C@@H](NC(=O)c3[nH]c(C)c(Cl)c3Cl)[C@@H](OC)C2)sc1C(=O)O` as the compound, how does the fraction unbound [1] read?
Answer: 0.038

Question: What about the bioavailability [2] of the same compound?
Answer: 29%

Question: And the fraction unbound [3]?
Answer: 0.042

Question: And the MIC [4]?
Answer: 1.3 µg/mL (≈ 2.25 µM)

Question: And the IC50 [5]?
Answer: 200 µM

Question: And the solubility [6]?
Answer: 860 µM (≈ 497 µg/mL)

Question: What about the clearance [7] of the same compound?
Answer: 5.35 mL/min/kg

Question: What about the bioavailability [8] of the same compound?
Answer: 25%

Question: What about the clearance [9] of the same compound?
Answer: 1.6 mL/min/kg

Question: And the Ratio [10]?
Answer: 2.3

Question: What about the AUC [11] of the same compound?
Answer: 148 µg·h/mL

Question: What about the IC50 [12] of the same compound?
Answer: < 0.01 µM

Question: What about the MIC [13] of the same compound?
Answer: 23 µg/mL (≈ 39.8 µM)

Question: What about the clearance [14] of the same compound?
Answer: 18 mL/min/kg

Question: And the MIC [15]?
Answer: 0.016 µg/mL (≈ 0.0277 µM)

Question: And the fraction unbound [16]?
Answer: 0.021

Question: What about the logD [17] of the same compound?
Answer: 1

Question: What about the clearance [18] of the same compound?
Answer: 3 mL/min/kg

Question: What about the MIC [19] of the same compound?
Answer: 0.016 µg/mL (≈ 0.0277 µM)

Question: And the MIC [20]?
Answer: 0.049 µg/mL (≈ 0.0847 µM)

Question: And the fAUC [21]?
Answer: 6.26 µg·h/mL

Question: And the MIC [22]?
Answer: < 0.008 µg/mL

Question: And the pKa [23]?
Answer: 4.5

Question: And the deltalog10CFU [24]?
Answer: -0.16

Question: And the MIC [25]?
Answer: 0.05 µg/mL (≈ 0.0864 µM)

Question: And the MIC [26]?
Answer: 0.1 µg/mL (≈ 0.173 µM)

Question: And the clearance [27]?
Answer: 13 mL/min/kg

Question: And the MIC [28]?
Answer: 0.03 µg/mL (≈ 0.0519 µM)

Question: And the fraction unbound [29]?
Answer: 0.12

Question: What about the IC50 [30] of the same compound?
Answer: 75 µM

Question: What about the EC50 [31] of the same compound?
Answer: > 200 µM

Question: What about the EC50 [32] of the same compound?
Answer: > 200 µM

Question: What does the source list for `CO[C@H]1CN(c2nc(-c3ncnn3C)c(C(=O)O)s2)CC[C@H]1NC(=O)c1[nH]c(C)c(Cl)c1Cl`?
Answer: fraction unbound [1]: 0.088; bioavailability [2]: 70%; fraction unbound [3]: 0.097; MIC [4]: 0.46 µg/mL (≈ 0.894 µM); IC50 [5]: > 200 µM; solubility [6]: 630 µM (≈ 324 µg/mL); clearance [7]: 7.4 mL/min/kg; bioavailability [8]: 74%; clearance [9]: 1.6 mL/min/kg; Ratio [10]: 1.25; AUC [11]: 204 µg·h/mL; IC50 [12]: < 0.01 µM; bioavailability [33]: 65%; MIC [13]: 32 µg/mL (≈ 62.2 µM); clearance [14]: 17 mL/min/kg; MIC [15]: 0.016 µg/mL (≈ 0.0311 µM); fraction unbound [16]: 0.032; logD [17]: 0.15; MIC [19]: 0.007 µg/mL (≈ 0.0136 µM); MIC [20]: 0.04 µg/mL (≈ 0.0778 µM); fAUC [21]: 19.8 µg·h/mL; MIC [22]: 0.026 µg/mL (≈ 0.0505 µM); pKa [23]: 4.5; deltalog10CFU [24]: 1.54; MIC [25]: 0.063 µg/mL (≈ 0.122 µM); MIC [26]: 0.12 µg/mL (≈ 0.233 µM); MIC [28]: 0.03 µg/mL (≈ 0.0583 µM); fraction unbound [29]: 0.2; IC50 [30]: > 200 µM; EC50 [31]: 140 µM; EC50 [32]: 110 µM

Question: For `C[C@H]1COc2c(N3CCN(C)CC3)c(F)cc3c(=O)c(C(=O)O)cn1c23.C[C@H]1COc2c(N3CCN(C)CC3)c(F)cc3c(=O)c(C(=O)O)cn1c23.O` [LEVOFLOXACIN], which MIC90 [34] is on record?
Answer: 64 µg/mL

Question: What about the MIC90 [35] of the same compound?
Answer: 32 µg/mL

Question: What about the MIC90 [36] of the same compound?
Answer: 32 µg/mL

Question: And the MIC90 [37]?
Answer: > 128 µg/mL

Question: What about the MIC90 [26] of the same compound?
Answer: 0.015 µg/mL

Question: What about the MIC90 [38] of the same compound?
Answer: 64 µg/mL

Question: And the MIC90 [39]?
Answer: 0.015 µg/mL

Question: Which results are given for `Cc1[nH]c(C(=O)NC2CCN(c3ncc(C(=O)O)s3)CC2)c(Cl)c1Cl`?
Answer: fraction unbound [1]: 0.086; fraction unbound [3]: 0.089; MIC [4]: 0.22 µg/mL (≈ 0.546 µM); IC50 [5]: > 200 µM; clearance [7]: 15.5 mL/min/kg; clearance [9]: 3 mL/min/kg; IC50 [12]: 0.062 µM; bioavailability [33]: 6.7%; MIC [13]: > 64 µg/mL; MIC [15]: 0.79 µg/mL (≈ 1.96 µM); clearance [18]: 20 mL/min/kg; MIC [19]: 0.81 µg/mL (≈ 2.01 µM); MIC [20]: 13 µg/mL (≈ 32.2 µM); MIC [22]: 2.2 µg/mL (≈ 5.46 µM); pKa [23]: 3.4; MIC [25]: 11 µg/mL (≈ 27.3 µM); MIC [26]: 0.5 µg/mL (≈ 1.24 µM); clearance [27]: 78 mL/min/kg; fraction unbound [29]: 0.12; IC50 [30]: > 200 µM; EC50 [31]: 145 µM; EC50 [32]: 27 µM
